Experimental data: ChEMBL document CHEMBL1123760, “Synthesis and oral antifungal activity of novel azolylpropanolones and related compounds” (1987)
Converted amounts (≈) assume the structure as drawn.

Tests used:
Assay type in all cases: functional
[1] = system: Mus musculus; experiment: In vivo activity against subacute systemic murine candidiasis in mice at a daose of 12.5-100 mg/kg dosage range. Value was determined at day 15 after infection; conditions: 360 h
[2] = system: Trichophyton benhamiae; experiment: In vitro antifungal activity against Trichophyton asteroides
Outline: (§1)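 Broth microdilution MIC in Sabouraud's glucose broth; final inocula 1 × 10^5 cells/mL (yeast) or 1 × 10^5 conidia/mL (mold and dermatophyte).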

[3] = system: Cavia porcellus; experiment: Number of skin sections yielding negative culture / total (48) (percentage) in guinea pig dermatophytosis at dose of 40 mg/kg […]. (Value is from Six skin sections cut out from each treated site)
Outline: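 Guinea pigs infected with Trichophyton asteroides, four animals each with two lesion sites. Oral 40 mg/kg once daily for 10 days (day 3 to day 12). Read-out is the rate of negative cultures from infected skin sections.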

[4] = system: Mus musculus; experiment: Ratio of in vivo number of survivors / total infected; design: reference not given here
[5] = system: Candida albicans; experiment: In vitro antifungal activity against Candida albicans; outline: as §1
[6] = system: Aspergillus fumigatus; experiment: In vitro antifungal activity against Aspergillus fumigatus; outline: as §1
[7] = system: Candida albicans; experiment: Minimum effective concentration for inhibition of pseudomycelium formation in Candida albicans; conditions: for minimal effective concentration: Candida albicans, read-out: MEC
Outline: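 C. albicans KE-2 (clinical isolate) at a final 1 × 10^6 yeast cells/mL in EMEM with 20% calf serum; compounds diluted by the same microtiter system as for MICs. After incubation, wells were Giemsa-stained (5% in phosphate buffer) and read by microscope. MEC is the lowest concentration preventing typical pseudomycelium formation.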

[8] = Trichophyton benhamiae, read-out: MIC
[9] = Candida albicans, read-out: MIC
[10] = Aspergillus fumigatus, read-out: MIC

| Structure (SMILES) | ED50 [1] | MIC [2, 8] | No. total [3] | No. of survivors [4] | MIC [5, 9] | MIC [6, 10] | minimal effective concentration [7] | MIC [2] | MIC [6] | MEC [7] | MIC [5] |
| --- | --- | --- | --- | --- | --- | --- | --- | --- | --- | --- | --- |
| CC(C)C(=O)C(O)(Cn1cncn1)c1ccc(Cl)cc1Cl (stereo not given) | 22.6 mg/kg | 0.1 µg/mL (≈ 0.305 µM) | 7 | 8 | 100 µg/mL (≈ 305 µM) | 100 µg/mL (≈ 305 µM) | 0.04 µg/mL | – | – | – | – |
| O=C(c1ccc(Cl)cc1Cl)C(O)(Cn1cncn1)c1ccc(Cl)cc1Cl (stereo not given) | 32.3 mg/kg | 0.1 µg/mL (≈ 0.232 µM) | 27 | 7 | 50 µg/mL (≈ 116 µM) | > 100 µg/mL | 0.16 µg/mL | – | – | – | – |
| O=C(c1ccc(Cl)cc1Cl)C(O)(Cn1cncn1)c1ccc(Cl)cc1 (stereo not given) | – | 0.1 µg/mL (≈ 0.252 µM) | – | 8 | 100 µg/mL (≈ 252 µM) | > 100 µg/mL | 0.31 µg/mL | – | – | – | – |
| CC(C)[C@H]1OC(=O)O[C@]1(Cn1cncn1)c1ccc(Cl)cc1Cl | – | 3.1 µg/mL (≈ 8.7 µM) | – | 8 | 100 µg/mL (≈ 281 µM) | > 100 µg/mL | 0.63 µg/mL | – | – | – | – |
| O=S1O[C@H](c2ccc(F)cc2)[C@](Cn2cncn2)(c2ccc(Cl)cc2Cl)O1 (stereo not given in full) | – | 0.1 µg/mL (≈ 0.233 µM) | – | 0 | > 100 µg/mL | > 100 µg/mL | 0.04 µg/mL | – | – | – | – |
| OC(c1ccccc1Cl)C(O)(Cn1ccnc1)c1ccccc1Cl (stereo not given) | – | 0.4 µg/mL (≈ 1.1 µM) | – | 4 | > 100 µg/mL | 100 µg/mL (≈ 275 µM) | 1.25 µg/mL | – | – | – | – |
| O=C(c1ccc(F)cc1)C(O)(Cn1cncn1)c1ccccc1Cl (stereo not given) | – | 1.6 µg/mL (≈ 4.63 µM) | – | 8 | 100 µg/mL (≈ 289 µM) | > 100 µg/mL | 2.5 µg/mL | – | – | – | – |
| O=C(c1ccc(Cl)cc1Cl)C(O)(Cn1cncn1)c1ccc(F)cc1 (stereo not given) | 20.2 mg/kg | 0.1 µg/mL (≈ 0.263 µM) | – | 8 | 100 µg/mL (≈ 263 µM) | > 100 µg/mL | 0.31 µg/mL | – | – | – | – |
| O=S1O[C@H](c2ccc(F)cc2)[C@@](Cn2cncn2)(c2ccc(Cl)cc2Cl)O1 (stereo not given in full) | – | 0.1 µg/mL (≈ 0.233 µM) | – | 4 | > 100 µg/mL | 50 µg/mL (≈ 117 µM) | 0.04 µg/mL | – | – | – | – |
| O=C(c1ccccc1F)C(O)(Cn1cncn1)c1ccc(Cl)cc1Cl (stereo not given) | – | 0.1 µg/mL (≈ 0.263 µM) | – | 7 | 100 µg/mL (≈ 263 µM) | > 100 µg/mL | 0.04 µg/mL | – | – | – | – |
| CC(C)C(=O)C(O)(Cn1cncn1)c1ccc(Cl)cc1 (stereo in doubt; 36) | – | 0.1 µg/mL (≈ 0.34 µM) | – | 7 | 100 µg/mL (≈ 340 µM) | 12.5 µg/mL (≈ 42.6 µM) | 0.04 µg/mL | – | – | – | – |
| CC(C)C(=O)C(O)(Cn1cncn1)c1ccc(Cl)cc1 (stereo in doubt; 39) | 14.7 mg/kg | – | – | – | – | – | – | 0.1 µg/mL (≈ 0.34 µM) | – | – | – |
| OC(c1ccc(F)cc1)C(O)(Cn1cncn1)c1ccc(Cl)cc1Cl (stereo in doubt; 92) | 25.6 mg/kg | – | 11 | 8 | 50 µg/mL (≈ 131 µM) | – | – | 0.1 µg/mL (≈ 0.262 µM) | 25 µg/mL (≈ 65.4 µM) | 0.08 µg/mL | – |
| CC(O)(c1ccc(F)cc1)C(O)(Cn1cncn1)c1ccc(Cl)cc1 (stereo in doubt; 162) | – | – | – | 8 | – | – | – | 0.1 µg/mL (≈ 0.276 µM) | 100 µg/mL (≈ 276 µM) | 0.08 µg/mL | >100 µg/mL |
| CC(=O)N1CCN(c2ccc(OCC3COC(Cn4ccnc4)(c4ccc(Cl)cc4Cl)O3)cc2)CC1 (stereo not given) [KETOCONAZOLE] | 32.3 mg/kg | – | – | – | – | – | – | – | – | – | – |
